Measurements as given in ChEMBL document CHEMBL1146142, “Synthesis of miltirone analogues as inhibitors of Cdc25 phosphatases” (Bioorg Med Chem Lett, 2006).

Experiments:
[1] = target: T1, M-phase inducer phosphatase 1 (Homo sapiens, UniProt P30304); assay: Inhibitory activity against human Cdc25A phosphatase
T1 sequence (P30304 whole entry): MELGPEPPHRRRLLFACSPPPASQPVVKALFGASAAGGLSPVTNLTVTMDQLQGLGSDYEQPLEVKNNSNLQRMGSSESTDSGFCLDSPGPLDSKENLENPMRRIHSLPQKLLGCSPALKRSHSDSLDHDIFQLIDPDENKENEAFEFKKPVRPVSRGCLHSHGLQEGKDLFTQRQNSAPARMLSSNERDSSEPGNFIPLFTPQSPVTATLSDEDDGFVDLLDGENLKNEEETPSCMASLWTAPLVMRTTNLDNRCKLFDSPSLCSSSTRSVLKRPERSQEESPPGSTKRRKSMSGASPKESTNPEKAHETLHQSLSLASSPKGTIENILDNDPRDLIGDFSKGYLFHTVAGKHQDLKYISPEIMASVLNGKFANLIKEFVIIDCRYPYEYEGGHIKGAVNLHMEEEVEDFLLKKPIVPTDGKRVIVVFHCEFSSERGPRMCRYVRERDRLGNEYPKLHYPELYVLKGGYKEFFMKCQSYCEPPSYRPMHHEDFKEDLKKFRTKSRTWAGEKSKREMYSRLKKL

[2] = target: T2, M-phase inducer phosphatase 2 (Homo sapiens, UniProt P30305); assay: Inhibitory activity against human Cdc25B phosphatase
T2 sequence (P30305 whole entry): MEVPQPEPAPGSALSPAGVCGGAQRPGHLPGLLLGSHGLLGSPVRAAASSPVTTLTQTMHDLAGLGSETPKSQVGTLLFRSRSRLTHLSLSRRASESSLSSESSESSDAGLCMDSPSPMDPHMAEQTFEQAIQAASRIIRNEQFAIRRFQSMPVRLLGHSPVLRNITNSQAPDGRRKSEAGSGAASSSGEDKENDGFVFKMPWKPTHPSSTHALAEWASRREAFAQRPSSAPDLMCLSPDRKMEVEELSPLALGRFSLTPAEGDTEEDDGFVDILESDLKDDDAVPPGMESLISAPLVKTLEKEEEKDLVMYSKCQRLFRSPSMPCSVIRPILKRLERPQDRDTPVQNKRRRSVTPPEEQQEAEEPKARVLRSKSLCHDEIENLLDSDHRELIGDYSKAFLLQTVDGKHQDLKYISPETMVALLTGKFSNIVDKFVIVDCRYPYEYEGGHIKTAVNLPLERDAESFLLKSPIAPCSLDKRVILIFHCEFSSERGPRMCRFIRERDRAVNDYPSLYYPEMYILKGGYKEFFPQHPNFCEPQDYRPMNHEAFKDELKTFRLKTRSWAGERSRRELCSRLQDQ

[3] = target: T3, Tyrosine-protein phosphatase non-receptor type 1 (Homo sapiens, UniProt P18031); assay: Inhibitory activity against human PTP1B
T3 sequence (P18031 whole entry): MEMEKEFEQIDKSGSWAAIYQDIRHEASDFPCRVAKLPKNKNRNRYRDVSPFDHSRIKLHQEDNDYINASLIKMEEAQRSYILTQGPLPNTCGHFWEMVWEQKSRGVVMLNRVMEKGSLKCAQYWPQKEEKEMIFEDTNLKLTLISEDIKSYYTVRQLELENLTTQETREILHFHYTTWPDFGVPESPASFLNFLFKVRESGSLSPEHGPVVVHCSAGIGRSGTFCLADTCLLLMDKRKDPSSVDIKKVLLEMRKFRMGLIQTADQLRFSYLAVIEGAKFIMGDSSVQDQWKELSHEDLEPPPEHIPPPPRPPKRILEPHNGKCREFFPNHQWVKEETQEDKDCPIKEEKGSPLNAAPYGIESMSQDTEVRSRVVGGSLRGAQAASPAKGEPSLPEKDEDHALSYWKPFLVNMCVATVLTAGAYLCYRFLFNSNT
Summary of the method: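 GST–PTP1B (30–40 nM) in 50 mM MOPs pH 6.5 with 2 mM DTT, 1 mM EDTA and 2% DMSO. Substrate was 2 mM pNPP.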

A549 = assay: Cytotoxicity against A549 cell line; format: functional, cell-based; settings: Homo sapiens
Summary of the method: (§1)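 Tumor cells trypsinized and seeded at 3000 cells/well; after attachment, exposed to a range of compound concentrations for 72 h. MTT (5 mg/mL) was added and incubated 3 h, then medium was removed and formazan dissolved in DMSO. Absorbance read at 550 nm with […] reference.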

HCT-116 = assay: Cytotoxicity against HCT116 cell line; format: functional, cell-based; settings: Homo sapiens; summary of the method: as §1

SMILES	IC50 ([1]; read-out: IC50) [µM]	IC50 ([2]; read-out: IC50) [µM]	IC50 ([3]; read-out: IC50) [µM]	IC50 [3]	IC50 [1]	IC50 [2]	IC50 (A549) [µM]	IC50 (HCT-116) [µM]
CC(C)C1=C(Nc2ccccc2)c2ccc3c(c2C(=O)C1=O)CCCC3(C)C	8.81	3.99	27.2				19.1	6.25
CC(C)C1=C(Nc2ccccc2)c2ccccc2C(=O)C1=O	10.9	8.71		Not Active			25	8.22
CC(C)C1=C(Sc2ccc(F)cc2)c2ccccc2C(=O)C1=O	12.8	7.55	7.22				20.4	20.8
CC(C)C1=C(Sc2ccc(Br)cc2)c2ccc3c(c2C(=O)C1=O)CCCC3(C)C	20.3	3.78	7.19				5.07	4.94
CC(C)C1=C(Sc2ccc(F)cc2)c2ccc3c(c2C(=O)C1=O)CCCC3(C)C	22.1	2.58	4.55				1.25	5.71
CC(C)C1=C(Nc2ccc([N+](=O)[O-])cc2)c2ccc3c(c2C(=O)C1=O)CCCC3(C)C				Not Active	Not Active	Not Active	5.34	7.1
CC(=O)Nc1ccc(SC2=C(C(C)C)C(=O)C(=O)c3ccccc32)cc1	21.9	13.8	7.63				7.36	6.32
CC(C)C1=Cc2ccc3c(c2C(=O)C1=O)CCCC3(C)C [MILTIRONE]	> 70.8			Not Active		Not Active	24.6	12.4
COc1ccc(NC2=C(C(C)C)C(=O)C(=O)c3c2ccc2c3CCCC2(C)C)cc1	11.8	4.09		Not Active			9.19	5.51
CC(C)C1=Cc2ccccc2C(=O)C1=O	11.2	24.1		Not Active			4.14	4
Cc1ccc(NC2=C(C(C)C)C(=O)C(=O)c3c2ccc2c3CCCC2(C)C)cc1	27.6	7.54		Not Active			4.25	24.9

Further lines, with some results ahead:

IC50 ([1]; read-out: IC50) [µM]	IC50 ([2]; read-out: IC50) [µM]	IC50 ([3]; read-out: IC50) [µM]	IC50 [3]	IC50 [1]	IC50 [2]	SMILES	IC50 (A549) [µM]	IC50 (HCT-116) [µM]
7.06	4.53	19.6				Cc1ccc(NC2=C(C(C)C)C(=O)C(=O)c3ccccc32)cc1	8.2	6.16
4.9	4.63		Not Active			COc1ccc(NC2=C(C(C)C)C(=O)C(=O)c3ccccc32)cc1	87	4.04
6.87	5.33	19.1				CC(C)C1=C(Nc2ccc([N+](=O)[O-])cc2)c2ccccc2C(=O)C1=O	6.59	2.39
3.96	3.16	4.11				CC(C)C1=C(c2ccccc2)c2ccc3c(c2C(=O)C1=O)CCCC3(C)C	6.24	6.28
7.83	3.23		Not Active			CC(C)C1=C(c2ccccc2)c2ccccc2C(=O)C1=O	24.7	29.6
3.97	5.07	10.4				CC(C)C1=C(Sc2ccccc2)c2ccc3c(c2C(=O)C1=O)CCCC3(C)C	26.6	5.75
5.86	10.9	13.7				CC(C)C1=C(Sc2ccccc2)c2ccccc2C(=O)C1=O	7.59	8.03
5.43	3.63	7.57				CC(C)C1=C(Sc2ccc(Br)cc2)c2ccccc2C(=O)C1=O	5.93	5.85
5.96	4.85	9.05				CC(=O)Nc1ccc(SC2=C(C(C)C)C(=O)C(=O)c3c2ccc2c3CCCC2(C)C)cc1	15.4	5.18
